Test results as given in ChEMBL document CHEMBL1123011, “Isoxazoles with antipicornavirus activity” (1985).
Converted amounts (≈) assume the structure as drawn. The source made the active and inactive calls. The rule behind the calls is not given here.

Assays:
[1] = system: Echovirus E9; assay: Minimum inhibitory concentration of compound in vitro against echovirus-9; assay type: functional; conditions: Enterovirus B
In short: (§1)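 Plaque reduction on day-old HeLa (Ohio) monolayers, about 80 pfu/well. Drug was serially diluted twofold from a 10 mg/mL Me2SO stock into an M-199/10% calf serum/agarose overlay, applied in duplicate after virus adsorption. Plaques were counted after 3 days in 2% CO2, following formaldehyde fixation and crystal violet staining. MIC was the concentration producing 50% plaque reduction.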

[2] = system: Mus musculus; assay: Effect of compound on number of survivors per 30 mice at dose 125 mg/kg; assay type: functional
In short: (§2)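 ICR Buckberg mice (18–21 g) were infected intracerebrally with polio-2 (MEF strain). Compound was given orally bid at 31–250 mg/kg: 1 h before infection, 2 h after, then twice daily for 13 days. Placebo and nonmedicated groups served as controls, with 30 mice per group. Flaccid paralysis and death were scored and survivors counted when the test ended on day 20.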

[3] = system: Mus musculus; assay: Effect of compound on number of survivors per 30 mice at dose 250 mg/kg; assay type: functional; in short: as §2
[4] = system: Mus musculus; assay: Effect of compound on number of survivors per 30 mice at dose 31 mg/kg; assay type: functional; in short: as §2
[5] = system: Mus musculus; assay: Effect of compound on number of survivors per 30 mice at dose 63 mg/kg; assay type: functional; in short: as §2
[6] = system: Mus musculus; assay: Effect of compound on number of survivors per 30 mice at nonmed mg/kg; assay type: functional; in short: as §2
[7] = system: Mus musculus; assay: Effect of compound on number of survivors per 30 mice at placebo mg/kg; assay type: functional; in short: as §2
[8] = system: Mus musculus; assay: Effect of compound on Poliovirus induced paralysis and death in mice when administered orally with 31 mg/kg.; assay type: functional; conditions: route oral; in short: as §2
[9] = system: Mus musculus; assay: Effect of compound on Poliovirus induced paralysis and death in mice when administered orally with dose 125 mg/kg.; assay type: functional; conditions: route oral; in short: as §2
[10] = system: Mus musculus; assay: Effect of compound on Poliovirus induced paralysis and death in mice when administered orally with dose 250 mg/kg.; assay type: functional; conditions: route oral; in short: as §2
[11] = system: Mus musculus; assay: Effect of compound on Poliovirus induced paralysis and death in mice when administered orally with dose 63 mg/kg.; assay type: functional; conditions: route oral; in short: as §2
[12] = system: Mus musculus; assay: Effect of compound on Poliovirus induced paralysis and death in mice when administered orally with nonmed mg/kg.; assay type: functional; in short: as §2
[13] = system: Mus musculus; assay: Effect of compound on Poliovirus induced paralysis and death in mice when administered orally with placebo mg/kg.; assay type: functional; in short: as §2
[14] = system: Poliovirus 2; assay: In vitro anti-picornavirus activity against Poliovirus type-2.; assay type: functional; conditions: Enterovirus C
[15] = system: Poliovirus 2; assay: Minimum inhibitory concentration of compound in vitro against poliovirus-2; assay type: functional; conditions: Enterovirus C
In short: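 Plaque-reduction assay on day-old HeLa (Ohio) monolayers at 90% confluence, infected with polio-2 at ca. 80 pfu/well. Adsorption was at least 1 h at 37 °C in 2% CO2. Cells were then overlaid in duplicate with drug in M-199/calf serum/agarose (Me2SO stock at 10 mg/mL, twofold dilutions) and held 3 days. Plaques were fixed with formaldehyde, stained with crystal violet and counted. MIC is the concentration giving 50% plaque reduction.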

[16] = system: Poliovirus 3; assay: Minimum inhibitory concentration of compound in vitro against poliovirus-3; assay type: functional; conditions: Enterovirus C
[17] = system: Enterovirus; assay: Effect on plaque production by Human Rhinovirus serotype 13; assay type: functional
In short: (§3)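 HeLa (Ohio) monolayers (day-old, 90%) were infected at about 80 pfu/well and adsorbed at least 1 h at 33 °C in 2% CO2. After 3 days at 33 °C they were fixed with formaldehyde and stained with crystal violet. MIC was the concentration giving 50% fewer plaques.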

[18] = system: Enterovirus; assay: Effect on plaque production by Human Rhinovirus serotype 14; assay type: functional; in short: as §3
[19] = system: Enterovirus; assay: Effect on plaque production by Human Rhinovirus serotype 16; assay type: functional; in short: as §3
[20] = system: Enterovirus; assay: Effect on plaque production by Human Rhinovirus serotype 18; assay type: functional; in short: as §3
[21] = system: Enterovirus; assay: Effect on plaque production by Human Rhinovirus serotype 1A (seven most common serotypes); assay type: functional; in short: as §3
[22] = system: Enterovirus; assay: Effect on plaque production by Human Rhinovirus serotype 2; assay type: functional; in short: as §3
[23] = system: Enterovirus; assay: Effect on plaque production by Human Rhinovirus serotype 21; assay type: functional; in short: as §3
[24] = system: Enterovirus; assay: Effect on plaque production by Human Rhinovirus serotype 22; assay type: functional; in short: as §3
[25] = system: Enterovirus; assay: Effect on plaque production by Human Rhinovirus serotype 29; assay type: functional; in short: as §3
[26] = system: Enterovirus; assay: Effect on plaque production by Human Rhinovirus serotype 29 (seven most common serotypes); assay type: functional; in short: as §3
[27] = system: Enterovirus; assay: Effect on plaque production by Human Rhinovirus serotype 3; assay type: functional; in short: as §3
[28] = system: Enterovirus; assay: Effect on plaque production by Human Rhinovirus serotype 31 (seven most common serotypes); assay type: functional; in short: as §3
[29] = system: Enterovirus; assay: Effect on plaque production by Human Rhinovirus serotype 33; assay type: functional; in short: as §3
[30] = system: Enterovirus; assay: Effect on plaque production by Human Rhinovirus serotype 36; assay type: functional; in short: as §3
[31] = system: Enterovirus; assay: Effect on plaque production by Human Rhinovirus serotype 39; assay type: functional; in short: as §3
[32] = system: Enterovirus; assay: Effect on plaque production by Human Rhinovirus serotype 41; NA=Not active; assay type: functional, organism-based; in short: as §3
[33] = system: Enterovirus; assay: Effect on plaque production by Human Rhinovirus serotype 49; assay type: functional; in short: as §3
[34] = system: Enterovirus; assay: Effect on plaque production by Human Rhinovirus serotype 5; assay type: functional; in short: as §3
[35] = system: Enterovirus; assay: Effect on plaque production by Human Rhinovirus serotype 50; assay type: functional; in short: as §3
[36] = system: Enterovirus; assay: Effect on plaque production by Human Rhinovirus serotype 61; assay type: functional; in short: as §3
[37] = system: Enterovirus; assay: Effect on plaque production by Human Rhinovirus serotype 72; NA=Not active; assay type: functional, organism-based; in short: as §3
[38] = system: Enterovirus; assay: Effect on plaque production by Human Rhinovirus serotype 75; assay type: functional; in short: as §3
[39] = system: Enterovirus; assay: Effect on plaque production by Human Rhinovirus serotype 86; assay type: functional; in short: as §3
[40] = system: Enterovirus; assay: Effect on plaque production by Human Rhinovirus serotype 89; assay type: functional; in short: as §3
[41] = system: rhinovirus A2; assay: Minimum inhibitory concentration of compound in vitro against rhinovirus-2; assay type: functional, rhinovirus type-2; conditions: Rhinovirus A; in short: as §3
[42] = Maximum testable level of compound was evaluated; assay type: functional
In short: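 In the HeLa (Ohio) plaque-overlay system, Me2SO-solubilized compound was twofold serially diluted into the agarose overlay. Uninfected cell controls were run alongside and cells were stained with crystal violet after 3 days. The maximum testable level was taken as the concentration below which no cytotoxic effects were seen.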

[43] = system: Enterovirus; assay: Effect on plaque production by Human Rhinovirus serotype 1B (seven most common serotypes); assay type: functional; in short: as §3
[44] = system: Echovirus E11; assay: Minimum inhibitory concentration of compound in vitro against echovirus-11; assay type: functional; conditions: Enterovirus B; in short: as §1
[45] = system: rhinovirus A2; assay: In vitro anti-picornavirus activity against Rhinovirus type-2.; assay type: functional; conditions: Rhinovirus A
In short: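 HeLa (Ohio) monolayers (day-old, 90%) were infected at about 80 pfu/well and adsorbed at least 1 h at 33 °C in 2% CO2. After 3 days at 33 °C they were fixed with formaldehyde and stained with crystal violet.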

[46] = system: Enterovirus; assay: Effect on plaque production by Human Rhinovirus serotype 15 (seven most common serotypes); assay type: functional; in short: as §3
[47] = system: Enterovirus; assay: Effect on plaque production by Human Rhinovirus serotype 4 (seven most common serotypes); NA=Not active; assay type: functional, organism-based; in short: as §3

COc1ccc(OCCCCCCCc2cc(C)no2)c(Cl)c1
MIC [1]: 0.15 µg/mL (≈ 0.444 µM) | Survivors [2]: 22 | Survivors [3]: 28 | Survivors [4]: 16 | Survivors [5]: 20 | Survivors [6]: 7 | Survivors [7]: 7 | survival at 31 mg/kg [8]: 53% | survival at 125 mg/kg [9]: 73% | survival at 250 mg/kg [10]: 93% | survival at 63 mg/kg [11]: 67% | Survival [12]: 22% | Survival [13]: 22% | MIC [14]: 0.05 µg/mL (≈ 0.148 µM) | MIC [15]: 0.05 µg/mL (≈ 0.148 µM) | MIC [16]: 0.08 µg/mL (≈ 0.237 µM) | MIC [17]: 1.9 µg/mL (≈ 5.62 µM) | MIC [18]: 1.35 µg/mL (≈ 4 µM) | MIC [19]: 0.04 µg/mL (≈ 0.118 µM) | MIC [20]: 1.5 µg/mL (≈ 4.44 µM) | MIC [21]: 0.29 µg/mL (≈ 0.858 µM) | MIC [22]: 0.04 µg/mL (≈ 0.118 µM) | MIC [23]: 0.01 µg/mL (≈ 0.0296 µM) | MIC [24]: 0.1 µg/mL (≈ 0.296 µM) | MIC [25]: 3.1 µg/mL (≈ 9.18 µM) | MIC [26]: 0.33 µg/mL (≈ 0.977 µM) | MIC [27]: 0.5 µg/mL (≈ 1.48 µM) | MIC [28]: 0.53 µg/mL (≈ 1.57 µM) | MIC [29]: 0.05 µg/mL (≈ 0.148 µM) | MIC [30]: 0.04 µg/mL (≈ 0.118 µM) | MIC [31]: 0.07 µg/mL (≈ 0.207 µM) | MIC [32]: inactive | MIC [33]: 0.26 µg/mL (≈ 0.77 µM) | MIC [34]: 5.8 µg/mL (≈ 17.2 µM) | MIC [35]: 0.13 µg/mL (≈ 0.385 µM) | MIC [36]: 0.09 µg/mL (≈ 0.266 µM) | MIC [37]: inactive | MIC [38]: 4.1 µg/mL (≈ 12.1 µM) | MIC [39]: 0.25 µg/mL (≈ 0.74 µM) | MIC [40]: 0.03 µg/mL (≈ 0.0888 µM) | MIC [41]: 0.04 µg/mL (≈ 0.118 µM) | MTL [42]: 12.5 µg/mL | MIC [43]: 0.37 µg/mL (≈ 1.1 µM) | MIC [44]: 0.04 µg/mL (≈ 0.118 µM) | MIC [45]: 0.04 µg/mL (≈ 0.118 µM) | MIC [46]: 0.44 µg/mL (≈ 1.3 µM) | MIC [47]: inactive
